Most compounds without a hit are left out; they make up all but 0.58% or so of the library.
miR122 inh: blocks miR-122 activity in Huh7 sensor cells | Huh7 miR-122 Renilla luciferase sensor, 48 h; neutral wells = 0, positive control = 100 | AID 602342 | activation (reporter increase), % at 12.5 µM | 340,000 tested, 0.3% active;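 active = mean replicate activation score at least 90 and every replicate individually at or above 90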;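 note: higher luciferase means less miR-122 activity so hits act as miR-122 inhibitors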
ERp5 inh: ERp5 (human) disulfide isomerase inhibition | Q15084 | ERp5 insulin aggregation, absorbance 650 nm, 90 min | inhibition, % at 9.99 µM | 350,000 tested, 0.05% active | AID 651711;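 active = mean replicate inhibition above about 25%, with every replicate also reaching it, limit read from the data, passing the limit was not always enough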
Target sequence (Q15084 whole entry, looked up): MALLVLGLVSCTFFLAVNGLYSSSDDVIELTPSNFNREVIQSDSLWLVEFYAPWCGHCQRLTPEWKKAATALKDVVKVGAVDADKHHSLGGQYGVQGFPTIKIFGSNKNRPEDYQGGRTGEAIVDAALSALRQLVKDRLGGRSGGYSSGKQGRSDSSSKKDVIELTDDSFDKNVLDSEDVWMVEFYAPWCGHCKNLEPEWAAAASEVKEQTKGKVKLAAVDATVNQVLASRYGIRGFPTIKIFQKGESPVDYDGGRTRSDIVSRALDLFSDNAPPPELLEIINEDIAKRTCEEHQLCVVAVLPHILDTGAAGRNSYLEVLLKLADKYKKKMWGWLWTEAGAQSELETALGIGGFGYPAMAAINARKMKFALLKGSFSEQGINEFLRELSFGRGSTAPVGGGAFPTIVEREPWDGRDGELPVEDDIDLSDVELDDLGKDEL
PglD DTNB: blocks C. jejuni PglD acetyltransferase activity; inhibition, % at 12.5 µM; 360,000 tested, 0.098% active; purified PglD enzyme, DTNB colorimetric CoA detection; in the data active = inhibition above about 16%, passing the limit was not always enough
PvdQ acylase: blocks Pseudomonas aeruginosa PvdQ acylase activity. purified PvdQ acylase, fluorescence plate reader. inhibition, % at 10 µM. 340,000 tested, 0.063% active; in the data active = inhibition above about 30%, passing the limit was not always enough;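 note: 0% = vehicle neutral wells and 100% = reference inhibitor wells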
Cneo AK release: Cryptococcus neoformans lysis via adenylate kinase release | 360,000 tested, 0.2% active | AID 651654 | C. neoformans lysis, adenylate kinase release luminescence, 4 h; normalised: neutral wells 0, clomiphene wells 100 | lysis activity, % at 15 µM;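 active = mean lysis activity across replicates of at least 80%, whatever share of replicates individually reach that level; inactive = mean lysis activity below 80%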
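Material: C. neoformans cells; Schedule: 4 h static compound exposure, 37 °C, read 1 h post-reagent; Measured by: adenylate kinase release luminescence; Read-out: signal increase indicating cell lysis; Controls: Clomiphene as positive lysis control.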
PDI turbidity: inhibitors of human protein disulfide isomerase | AID 588391 | 350,000 tested, 0.052% active | PDI insulin aggregation turbidity, A650, 90 min | inhibition, % at 10 µM;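 active = mean inhibition across replicates of 30% or more, whatever share of single replicates reach that level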
miR-27b qPCR: alters miR-27b levels in Huh7 cells, selectivity for miR-122 inhibitors. AID 687039. Huh7 miR-27b levels, qRT-PCR, 48 h. relative miR-27b level (unnormalised ratio), ratio at 35 µM. 35 tested, under 10 active. shares compounds with miR122 inh;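 active = compounds lowering miR-27b whose fitted half-maximal dose is at most twice their top tested dose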
* hit, by the source's call; / = not tested or not shown; ! = not confirmed by another sample; [ ] = dose if it differs, or a comment.

SMILES | miR122 inh | ERp5 inh | PglD DTNB | PvdQ acylase | Cneo AK release | PDI turbidity | others
COc1ccccc1C(=O)Nc1ccc2c(c1)C(=O)N(C)C[C@@H](OC)[C@H](C)CN(C)[C@@H](C)CO2 | / | -0.2 | 3.8 | / | 111.9* | /
C[C@H](CO)N1C[C@H](C)[C@H](CN(C)C(=O)Nc2ccc(F)cc2)Oc2c(NC(=O)Nc3ccc(F)cc3)cccc2C1=O | 0.0[16.7 µM] | -2.9 | 2.9 | / | -3.8 | /
COC(=O)c1ccc(NS(=O)(=O)c2cc(C)ccc2OC)cc1 | 149.8* | / | 5.8 | -8.9 | -0.5 | -8.2
CCNC(=O)C[C@H]1CC[C@H]2[C@H](COc3ccc(NC(=O)Nc4ccc(Cl)cc4)cc3C(=O)N2C)O1 | 5.5[16.7 µM] | 2.0 | 1.9 | / | 4.2 | /
C[C@H](CO)N1C[C@H](C)[C@@H](CN(C)Cc2ccc(C(F)(F)F)cc2)Oc2c(NC(=O)C3CCCCC3)cccc2C1=O | 121.7*[16.7 µM] | -6.2 | 5.3 | / | 4.4 | /
CC[C@]12c3[nH]c4cc(-c5ccco5)ccc4c3CCN1C(=O)[C@@H](CC(=O)NCc1ccc(OC)c(OC)c1)C[C@@H]2C(=O)N1CCN(C(=O)c2ccco2)CC1 | -2.3 | 0.4 | -1.6 | -15.3 | 1.2 | 37.5*
CNC[C@H]1Oc2cc(Br)ccc2S(=O)(=O)N([C@H](C)CO)C[C@H]1C | -12.4 | 1.9 | -4.1 | / | 90.7*! | -6.0
C[C@H](CO)N1C[C@H](C)[C@H](CN(C)Cc2ccc(C(=O)Nc3ccccc3N)cc2)Oc2ccc(NS(=O)(=O)c3ccccc3)cc2CC1=O | 145.2*[16.7 µM] | -0.2 | 0.3 | / | -1.6 | /
CNC[C@@H]1Oc2cc(-c3cncnc3)ccc2S(=O)(=O)N([C@@H](C)CO)C[C@H]1C | 1.0[16.7 µM] | 2.1 | 3.1 | / | 14.5 | /
CNC(=O)NC(=O)C(C)OC(=O)c1ccc(Cl)c(S(=O)(=O)Nc2ccc(F)cc2)c1 (configuration not stated) | 215.2* | 2.7 | -2.6 | 1.3 | -2.9 | -6.1
CC(C)CC1(C)N=C(c2ccccc2)C(=S)N1 (configuration not stated) | 13.8 | 0.2 | 1.5 | 10.1 | 82.1* | -2.9
Cc1ccc(C(C)C)cc1S(=O)(=O)Nc1cccnc1 | 379.9* | -0.8 | -2.5 | -24.3 | 2.2 | -6.1 | miR-27b qPCR=0.784
CCCC#Cc1cnc2c(c1)C(=O)N([C@H](C)CO)C[C@@H](C)[C@@H](CN(C)C(=O)Nc1cccc(F)c1)O2 | 1.3 | -0.1 | 4.3 | / | 0.8 | 2.6
O=C(C[C@@H]1CC[C@@H]2[C@H](COC[C@H](O)CN2Cc2ccccc2F)O1)NC1CCC1 | -5.1[16.7 µM] | / | 0.1 | / | 0.1 | /
CCc1cccc(NC(=O)Cc2cn(C)c3ccccc23)c1 | 12.7 | / | -1.6 | -11.3 | 3.1 | 3.9
Cc1ccc2nc(-c3cccc(N)c3)oc2c1 | / | -3.8 | / | 3.7 | / | -3.1
O=C(C1CCC1)N1CCc2cc(S(=O)(=O)NCc3ccco3)ccc21 | 176.7* | / | -4.7 | -23.0 | -1.1 | -4.6
COc1ccc(CNC(=O)C[C@@H]2CC[C@@H]3[C@H](COc4ccc(NC(C)=O)cc4C(=O)N3C)O2)cc1 | -2.6[16.7 µM] | 1.2 | 0.2 | / | 6.4 | /
Cc1cc(NC(=O)c2cc([N+](=O)[O-])ccc2Cl)no1 | 2.8 | -4.4 | 5.1 | 87.8* | 1.2 | -2.8
COc1ccc2c3c([nH]c2c1)[C@H](CO)N(C(=O)C1CCOCC1)CC31CCN(Cc2nccs2)CC1 | / | 83.6* | / | / | / | /
O=C(C[C@@H]1CC[C@H]2[C@@H](COC[C@@H](O)CN2C(=O)C2CCCC2)O1)NCc1ccncc1 | 138.2*[16.7 µM] | -20.1 | 4.3 | / | -2.0 | /
CCCNC(=O)C[C@H]1C[C@@H]2c3cc(NC(=O)CC4CC4)ccc3O[C@@H]2[C@@H](CO)O1 | 1.7[16.7 µM] | 61.7* | -3.2 | / | 5.7 | /
O=C(NC1CCCCCCC1)c1ccc2c(c1)OCO2 | 1.6 | / | 1.3 | -9.3 | -10.9 | -1.7
COc1ccc(CN(C)C[C@@H]2Oc3c(NC(=O)Nc4cccc5ccccc45)cccc3C(=O)N([C@@H](C)CO)C[C@@H]2C)cc1 | 7.5[16.7 µM] | -2.1 | 0.5 | / | 114.2* | /
COc1ccc(NS(=O)(=O)c2cc(C)ccc2C)cc1 | 538.6* | / | 2.8 | -8.9 | 0.6 | 4.6
C[C@@H]1CCCCO[C@@H](CN(C)C)[C@@H](C)CN([C@@H](C)CO)C(=O)c2cc(NS(=O)(=O)c3cccs3)ccc2O1 | 10.3[16.7 µM] | -7.1 | 1.7 | / | 4.1 | /
O=C(c1ccccc1)N1[C@H](CO)[C@H](c2ccccc2)C12CN(CCC(F)(F)F)C2 | / | -0.1 | / | / | / | /
